Test results taken from ChEMBL document CHEMBL1142827, “The identification and optimization of a N-hydroxy urea series of flap endonuclease 1 inhibitors” (Bioorg Med Chem Lett, 2005).

What was measured:
Format in all cases: functional, Homo sapiens
T-24 [1] = assay: Percent of viable cells by survival assay (colony forming) in T24 bladder carcinoma cells at 1 uM in the presence of DMSO
Outline: (§1)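 Colony-forming survival assay in T24 bladder carcinoma cells. Compound was given alongside DMSO alone or methyl methanesulfonate (MMS) at 110, 150 or 200 μM. Survival is expressed relative to the DMSO-only control, set at 100. Values are the average of two independent experiments.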

T-24 [2] = assay: Percent of viable cells by survival assay (colony forming) in T24 bladder carcinoma cells at 3 uM in the presence of DMSO; outline: as §1
T-24 [3] = assay: Percent of viable cells by survival assay (colony forming) in T24 bladder carcinoma cells at 1 uM in the presence of 110 uM MMS; outline: as §1
T-24 [4] = assay: Percent of viable cells by survival assay (colony forming) in T24 bladder carcinoma cells at 1 uM in the presence of 150 uM MMS; outline: as §1
T-24 [5] = assay: Percent of viable cells by survival assay (colony forming) in T24 bladder carcinoma cells at 1 uM in the presence of 200 uM MMS; outline: as §1
T-24 [6] = assay: Percent of viable cells by survival assay (colony forming) in T24 bladder carcinoma cells at 3 uM in the presence of 110 uM MMS; outline: as §1
T-24 [7] = assay: Percent of viable cells by survival assay (colony forming) in T24 bladder carcinoma cells at 3 uM in the presence of 150 uM MMS; outline: as §1
T-24 [8] = assay: Percent of viable cells by survival assay (colony forming) in T24 bladder carcinoma cells at 3 uM in the presence of 200 uM MMS; outline: as §1

SMILES | Viable cells (T-24 [1]) | Viable cells (T-24 [2]) | Viable cells (T-24 [3]) | Viable cells (T-24 [4]) | Viable cells (T-24 [5]) | Viable cells (T-24 [6]) | Viable cells (T-24 [7]) | Viable cells (T-24 [8])
COc1cc(Cn2c(=O)n(O)c(=O)c3c(C)csc32)cc2c1OCO2 | 100% | 86% | 24% | 12% | 2% | 11% | 6% | 0%
O=c1c2sccc2n(CC2COc3ccccc3O2)c(=O)n1O (stereo unspecified) | 96% | 87% | 18% | 6% | 4% | 11% | 5% | 4%
